Reference: ChEMBL document CHEMBL1136610, “Dehydrophenylalanine derivatives as VLA-4 integrin antagonists” (Bioorg Med Chem Lett, 2003)
pIC50: −log10 of the molar value.

Experiments:
[1] = species: Rattus norvegicus; assay: Clearance rate constant using isolated perfused rat liver (IPRL) assay; format: ADME
[2] = molecular target: T1, Integrin alpha-4/beta-1 (Homo sapiens, UniProt P05556+P13612); assay: Inhibition of VLA-4 to VCAM-1 binding; format: protein-complex assay
Summary of the method: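 Test compounds titrated into a solution of 2-domain VCAM-Fc-Ig, then added to assay wells. Buffer: TBS with 1% BSA, 1 mM MnCl2 and 0.1% Tween. Incubated 2 h at room temperature, then washed. Bound VCAM detected with peroxidase-coupled anti-human Fc. Reported as IC50.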

[3] = molecular target: T1, Integrin alpha-4/beta-1; assay: Inhibition of VLA-4 to VCAM-1 binding in Jurkat cell adhesion assay; format: cell-based
Summary of the method: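 Jurkat cells expressing VLA-4 incubated 30 min at 37 °C with test compounds on human 2-domain VCAM-1-Fc, which was immobilised on the plate via anti-human Fc. Plates washed and adherent cells stained with Rose Bengal. Reported as IC50.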

T1 sequence (P05556 whole entry): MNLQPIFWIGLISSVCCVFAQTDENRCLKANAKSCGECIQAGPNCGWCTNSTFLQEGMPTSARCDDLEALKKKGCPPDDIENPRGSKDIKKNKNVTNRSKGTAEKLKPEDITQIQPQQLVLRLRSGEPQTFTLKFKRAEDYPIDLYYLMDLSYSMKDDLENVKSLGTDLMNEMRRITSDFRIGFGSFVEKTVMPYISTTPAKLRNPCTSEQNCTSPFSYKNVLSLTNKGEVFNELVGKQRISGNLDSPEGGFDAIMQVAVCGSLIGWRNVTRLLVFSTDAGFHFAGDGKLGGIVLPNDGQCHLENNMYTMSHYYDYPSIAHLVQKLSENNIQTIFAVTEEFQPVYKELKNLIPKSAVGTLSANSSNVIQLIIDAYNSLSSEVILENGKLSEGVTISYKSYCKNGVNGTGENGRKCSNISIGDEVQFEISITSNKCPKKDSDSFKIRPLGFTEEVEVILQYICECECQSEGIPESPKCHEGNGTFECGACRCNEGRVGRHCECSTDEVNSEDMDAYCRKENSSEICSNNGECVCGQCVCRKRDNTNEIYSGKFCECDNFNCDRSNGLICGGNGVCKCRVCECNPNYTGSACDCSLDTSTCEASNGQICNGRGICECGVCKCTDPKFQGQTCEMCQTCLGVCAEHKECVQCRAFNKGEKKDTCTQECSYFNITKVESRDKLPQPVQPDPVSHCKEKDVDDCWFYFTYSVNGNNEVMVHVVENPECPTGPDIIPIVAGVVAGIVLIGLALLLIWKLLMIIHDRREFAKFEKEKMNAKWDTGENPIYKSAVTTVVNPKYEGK
T1 sequence (P13612 whole entry): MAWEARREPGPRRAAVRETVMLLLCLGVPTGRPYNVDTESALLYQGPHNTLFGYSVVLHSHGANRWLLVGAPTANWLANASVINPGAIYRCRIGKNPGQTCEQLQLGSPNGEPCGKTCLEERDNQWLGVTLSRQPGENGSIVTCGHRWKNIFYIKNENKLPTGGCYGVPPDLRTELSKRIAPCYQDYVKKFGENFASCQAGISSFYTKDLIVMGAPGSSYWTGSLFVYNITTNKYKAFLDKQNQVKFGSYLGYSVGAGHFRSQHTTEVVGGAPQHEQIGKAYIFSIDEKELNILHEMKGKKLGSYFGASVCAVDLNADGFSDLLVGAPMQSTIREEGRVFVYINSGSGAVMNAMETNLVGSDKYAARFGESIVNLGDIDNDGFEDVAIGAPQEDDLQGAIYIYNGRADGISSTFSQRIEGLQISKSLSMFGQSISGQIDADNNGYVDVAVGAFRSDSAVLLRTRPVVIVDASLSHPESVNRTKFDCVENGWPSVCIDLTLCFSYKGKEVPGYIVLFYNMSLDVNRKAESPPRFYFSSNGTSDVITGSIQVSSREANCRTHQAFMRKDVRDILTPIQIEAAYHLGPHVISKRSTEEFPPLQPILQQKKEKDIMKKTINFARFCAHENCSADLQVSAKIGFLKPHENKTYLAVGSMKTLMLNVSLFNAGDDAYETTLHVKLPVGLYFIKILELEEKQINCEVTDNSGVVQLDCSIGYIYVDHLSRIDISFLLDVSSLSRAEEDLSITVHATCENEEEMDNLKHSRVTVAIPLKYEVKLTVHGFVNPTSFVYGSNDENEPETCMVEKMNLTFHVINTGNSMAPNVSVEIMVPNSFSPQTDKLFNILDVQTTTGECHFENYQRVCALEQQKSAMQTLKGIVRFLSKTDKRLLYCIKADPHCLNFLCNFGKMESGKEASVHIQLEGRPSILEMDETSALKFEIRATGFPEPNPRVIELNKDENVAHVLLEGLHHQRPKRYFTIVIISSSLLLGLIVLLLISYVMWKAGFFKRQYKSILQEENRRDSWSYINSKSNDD

k [1] [h⁻¹] | pIC50 [2] | pIC50 [3] | SMILES
0.7 | 6.40 | 4.54 | CC(=O)N1CSC[C@@H]1C(=O)N/C(=C/c1ccc(NC(=O)c2c(Cl)cccc2Cl)cc1)C(=O)O
1.5 | 7.18 | 5.07 | O=C(O)/C(=C\c1ccc(NC(=O)c2c(Cl)cncc2Cl)cc1)NC(=O)c1cccnc1Cl
0.6 | 5.82 | 4.70 | CC(=O)N1CSC[C@H]1C(=O)N/C(=C/c1ccc(OCc2ccccc2)cc1)C(=O)O
0.4 | 5.13 | 4.08 | CC(=O)N1CSCC1C(=O)N/C(=C/c1ccc(OCc2c(Cl)cccc2Cl)cc1)C(=O)O (stereo not drawn)
 | 5.57 | 4.10 | CC(C)(C)C(=O)N/C(=C/c1ccc(NC(=O)c2c(Cl)cccc2Cl)cc1)C(=O)O
 | 6.85 | 4.85 | O=C(O)/C(=C/c1ccc(OCc2c(Cl)cncc2Cl)cc1)NC(=O)c1cccnc1Cl
3.8 | 5.66 | 4.15 | CC(=O)N1CSC[C@H]1C(=O)N/C(=C\c1ccc(OCc2ccccc2)cc1)C(=O)O
3.7 | 6.66 | 5.15 | O=C(O)/C(=C/c1ccc(OCc2c(Cl)cccc2Cl)cc1)NC(=O)c1cccnc1Cl
4.4 | 8.70 | 7.60 | CC(=O)N1CSC[C@@H]1C(=O)N/C(=C\c1ccc(NC(=O)c2c(Cl)cncc2Cl)cc1)C(=O)O
4.1 | 5.55 | 5.30 | CC(=O)N1CSC[C@@H]1C(=O)N/C(=C\c1ccc(OCc2c(Cl)cccc2Cl)cc1)C(=O)O
4.8 | 7.30 | 5.43 | CC(C)(C)C(=O)N/C(=C\c1ccc(NC(=O)c2c(Cl)cccc2Cl)cc1)C(=O)O
1.2 | 7.22 | 6.70 | CC(=O)N1CSC[C@@H]1C(=O)N/C(=C/c1ccc(NC(=O)c2c(Cl)cncc2Cl)cc1)C(=O)O
5.3 | 7.26 | 6.39 | O=C(O)C1=Cc2ccc(NC(=O)c3c(Cl)cncc3Cl)cc2NC(c2cccnc2Cl)=N1
3.9 | 8.30 | 6.85 | CC(=O)N1CSC[C@@H]1C(=O)N/C(=C\c1ccc(NC(=O)c2c(Cl)cccc2Cl)cc1)C(=O)O
3.9 | 8.85 | 7.15 | O=C(O)/C(=C/c1ccc(NC(=O)c2c(Cl)cncc2Cl)cc1)NC(=O)c1cccnc1Cl
